# Experimental data as given in ChEMBL document CHEMBL1137638, “TEM-158 (CMT-9), a new member of the CMT-type extended-spectrum beta-lactamases” (Antimicrob Agents Chemother, 2007).
# Calls of active or inactive are those of the source. The calls are words filed in the database; no cut-off is given here.
# Key:
# Escherichia coli [1] = assay: Antibacterial activity against Escherichia coli BER1 producing beta-lactamase TEM-158; type: functional, organism-based
# Escherichia coli [2] = assay: Antibacterial activity against Escherichia coli BER1 producing TEM-158 by microdilution method; type: functional, organism-based
# Escherichia coli [3] = assay: Activity of Escherichia coli DH5alpha beta-lactamase TEM-12 by microacidimetric method
# Procedure, shortened: (§1)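 Each beta-lactamase was purified to homogeneity. Kinetic constants (kcat, Km) for beta-lactam substrates, including penicillins, were determined by computerized microacidimetry.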
# Escherichia coli [4] = assay: Ratio of Kcat to Km for Escherichia coli DH5alpha beta-lactamase TEM-12; set-up: unit not given here; procedure, shortened: as §1
# Escherichia coli [5] = assay: Activity of Escherichia coli CF0042 beta-lactamase TEM-35 by microacidimetric method; procedure, shortened: as §1
# Escherichia coli [6] = assay: Ratio of Kcat to Km for Escherichia coli CF0042 beta-lactamase TEM-35; set-up: unit not given here; procedure, shortened: as §1
# Escherichia coli [7] = assay: Ratio of Kcat/Km for Escherichia coli DH5alpha beta-lactamase TEM-12 to Kcat/Km for Escherichia coli DH5alpha beta-lactamase TEM-158; procedure, shortened: as §1
# Escherichia coli [8] = assay: Ratio of Kcat/Km for Escherichia coli DH5alpha beta-lactamase TEM-35 to Kcat/Km for Escherichia coli DH5alpha beta-lactamase TEM-158; procedure, shortened: as §1
# Escherichia coli [9] = assay: Ratio of Kcat/Km for Escherichia coli DH5alpha beta-lactamase TEM-1 to Kcat/Km for Escherichia coli DH5alpha beta-lactamase TEM-158; procedure, shortened: as §1
# [10] = system: Escherichia coli str. K-12 substr. DH10B
Structure (SMILES),Activity (Escherichia coli [1]),Activity (Escherichia coli [2]),Km (Escherichia coli [3]) [µM],kcat (Escherichia coli [3]) [s⁻¹],kcat/Km (Escherichia coli [4]),Km (Escherichia coli [5]) [µM],kcat (Escherichia coli [5]) [s⁻¹],kcat/Km (Escherichia coli [6]),Ratio (Escherichia coli [7]),Ratio (Escherichia coli [8]),Ratio (Escherichia coli [9]),kcat [10] [s⁻¹]
CC1(C)S[C@@H]2[C@H](NC(=O)[C@H](C(=O)O)c3ccsc3)C(=O)N2[C@H]1C(=O)O,inactive,inactive,12,19,1.6,320,125,0.4,8,8,8,–
CCN1CCN(C(=O)N[C@@H](C(=O)N[C@@H]2C(=O)N3[C@@H]2SC(C)(C)[C@@H]3C(=O)O)c2ccccc2)C(=O)C1=O,inactive,inactive,15,89,6,320,945,2.9,8,8,8,–
CO[C@@]1(NC(=O)Cc2cccs2)C(=O)N2C(C(=O)O)=C(COC(N)=O)CS[C@@H]21,inactive,inactive,–,–,–,–,–,–,4,–,–,–
CO/N=C(\C(=O)N[C@@H]1C(=O)N2C(C(=O)O)=C(COC(C)=O)CS[C@H]12)c1csc(N)n1,inactive,inactive,320,10.6,0.03,–,< 0.1,–,4,–,–,–
CC(=O)OCC1=C(C(=O)O)N2C(=O)[C@@H](NC(=O)Cc3cccs3)[C@H]2SC1,inactive,inactive,327,46,0.02,1200,52,0.04,4,–,–,–
C[C@H]1[C@H](NC(=O)/C(=N\OC(C)(C)C(=O)O)c2csc(N)n2)C(=O)N1S(=O)(=O)O,inactive,inactive,247,2,0.008,–,< 0.1,–,4,–,–,–
CC1(C)S[C@@H]2[C@H](NC(=O)[C@H](N)c3ccc(O)cc3)C(=O)N2[C@H]1C(=O)O,inactive,inactive,7.5,60,8,245,900,8.5,4,8,8,–
C[C@@H](O)[C@H]1C(=O)N2C(C(=O)O)=C(SCCNC=N)C[C@H]12,inactive,inactive,–,–,–,–,–,–,4,–,–,–
CO/N=C(\C(=O)N[C@@H]1C(=O)N2C(C(=O)[O-])=C(C[N+]3(C)CCCC3)CS[C@H]12)c1csc(N)n1,inactive,inactive,–,–,–,–,–,–,4,–,–,–
CO/N=C(\C(=O)N[C@@H]1C(=O)N2C(C(=O)O)=C(COC(N)=O)CS[C@H]12)c1ccco1,inactive,inactive,–,–,–,–,–,–,4,–,–,–
CC1(C)S[C@@H]2[C@H](NC(=O)Cc3ccccc3)C(=O)N2[C@H]1C(=O)O,–,–,7,80,11,140,1050,7.5,8,8,8,–
CC(C)(O/N=C(\C(=O)N[C@@H]1C(=O)N2C(C(=O)[O-])=C(C[n+]3ccccc3)CS[C@H]12)c1csc(N)n1)C(=O)O,inactive,inactive,254,11.1,0.04,–,< 0.1,–,4,–,–,16
